High-throughput results: PubChem, several laboratories
VIM-2 inhibitor – inhibitors of Pseudomonas aeruginosa VIM-2 metallo-beta-lactamase. purified VIM-2, nitrocefin hydrolysis, epi-absorbance fluorescence. inhibition, % at 5.6 µM. 290,000 tested, 0.89% active;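 active = inhibition above the mean of all tested compounds plus 3 SD, cutoff set per screening run, cut at about 7.5% in these data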;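 note: red hydrolysis product quenches plate fluorescence so inhibitors raise well fluorescence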
CHT PAM – allosterically activates the human high affinity choline transporter; 310,000 tested, 0.49% active; Q9GZV3; CHT-expressing cells, membrane potential dye, choline EC20; stronger effect = higher value; LV-AA mutant CHT in HEK293 cells; B-score at 10 µM;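 active = initial fluorescence not abnormally high and integrated response B-score, plate-corrected, over 3 SD above library mean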
Target sequence (Q9GZV3 whole entry, looked up): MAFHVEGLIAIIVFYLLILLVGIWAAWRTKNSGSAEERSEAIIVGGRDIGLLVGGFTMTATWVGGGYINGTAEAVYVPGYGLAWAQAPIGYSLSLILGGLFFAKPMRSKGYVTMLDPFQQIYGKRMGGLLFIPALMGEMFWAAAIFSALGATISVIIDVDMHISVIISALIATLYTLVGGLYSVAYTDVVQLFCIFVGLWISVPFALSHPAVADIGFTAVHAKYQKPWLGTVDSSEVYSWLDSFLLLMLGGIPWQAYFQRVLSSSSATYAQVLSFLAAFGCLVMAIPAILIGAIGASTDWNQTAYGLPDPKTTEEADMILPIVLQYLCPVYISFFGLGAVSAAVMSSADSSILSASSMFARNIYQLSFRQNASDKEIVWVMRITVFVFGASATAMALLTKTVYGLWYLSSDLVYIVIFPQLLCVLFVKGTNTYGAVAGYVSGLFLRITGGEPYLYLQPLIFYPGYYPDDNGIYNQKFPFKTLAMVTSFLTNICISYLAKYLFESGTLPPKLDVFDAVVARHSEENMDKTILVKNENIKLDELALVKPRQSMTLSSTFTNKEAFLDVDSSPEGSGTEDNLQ
TMEM16A act – mouse TMEM16A channel activation, primary screen. 340,000 tested, 0.3% active. B-score at 10 µM. HEK293 TMEM16A/YFP-H148Q/I152L, iodide quench fluorescence; stronger effect = lower value. AID 623877;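 active = fluorescence-ratio B-score plate-corrected deviation score at least 3 library SD below zero, with starting fluorescence score within 5 deviations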;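 note: channel opened by trigger with iodide after compound preincubation; score built on the fluorescence ratio of max minus min over baseline; more negative score means more quench and so TMEM16A activation or potentiation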
CHT block – inhibitors of human choline transporter CHT. 310,000 tested, 0.86% active. B-score at 10 µM. CHT-expressing cells, membrane potential dye, choline response; stronger effect = lower value;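 active = B-score over 3 SD under the library average, and starting fluorescence ratio not unusually high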;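 note: choline stimulus applied at its EC90 after an EC20 pre-addition; B-score computed on integrated fluorescence ratio after choline addition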
IMP-1 inh – inhibitors of Pseudomonas aeruginosa IMP-1 metallo-beta-lactamase | purified IMP-1, nitrocefin hydrolysis, epi-absorbance fluorescence | inhibition, % at 5.6 µM | 290,000 tested, 0.45% active | AID 1556;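 active = inhibition above the mean plus 3 SD of all compounds in the same screening run, cut at about 4.5% in these data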
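System: Purified recombinant IMP-1 metallo-beta-lactamase enzyme | Measured by: Fluorescence quenching readout, ex 480/em 530 nm | Replication: Singlicate | Incubation: 15 min preincubation plus 25 min reaction at 25 °C | Evaluation: Percent inhibition from optical density relative to buffer-blank wells | Benchmarks: DMSO with and without IMP-1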
ANO1 block – mouse TMEM16A channel inhibition, primary screen | Q8BHY3 | HEK293 TMEM16A/YFP iodide influx fluorescence, ionomycin | normalized B-score (activity score, 25-100; higher = stronger inhibition) at 10 µM | 310,000 tested, 1.2% active;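 active = ratio plate-corrected score three or more library SD toward inhibition, starting fluorescence score within five deviations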;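 note: score derived from kinetic fluorescence span divided by baseline fluorescence per well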
CHT block conf – human CHT inhibition, confirmatory screen; shares compounds with CHT block; CHT-expressing cells, choline membrane potential dye; LV-to-AA substituted CHT, HEK293 cells; CHT activity remaining % of control (stronger effect = lower value), % at 10 µM; 2,400 tested, 70% active; AID 493221;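 active = choline transporter activity left, mean of duplicates at 10 µM, below buffer-only control mean minus 3 SD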;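 note: depolarization triggered by choline at its EC90 following an EC20 pre-addition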
HEK293 MPD ctr – CHT inhibitor counter-screen hit in parental HEK293 cells. shares compounds with CHT block. membrane potential dye, choline response; active = decrease or increase beyond buffer ±3SD. membrane potential ratio readout (active if shifted either direction beyond buffer ±3SD; no single direction) at 10 µM. 2,400 tested, 4% active;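 note: parental cells lack the transporter so any hit is non-specific; ratio is peak minus trough fluorescence over baseline after EC90 choline challenge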
TMEM16A reconf – re-confirmation of mouse TMEM16A chloride channel inhibitors; shares compounds with ANO1 block; 2,300 tested, 39% active; HEK293 TMEM16A/YFP-H148Q, iodide quench fluorescence; ionomycin added to raise cell calcium; inhibition, % at 10 µM;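 active = mean duplicate percent inhibition, scaled so buffer wells are 0 and the reference blocker 100, over three buffer SD above buffer mean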
HEK293 Ca mobil – alters calcium mobilization in TMEM16A HEK293 cells, counter-screen. AID 652231. 2,300 tested, 2% active. calcium response (% of ionomycin), % at 10 µM. TMEM16A/YFP HEK293, Fluo4 calcium mobilization. shares compounds with ANO1 block;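 active = duplicate-averaged calcium signal over 20% of the ionomycin maximum, relative to buffer baseline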;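 note: each well's signal is peak minus trough fluorescence divided by its pre-addition baseline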
Parental YFP cnt – parental YFP-HEK293 iodide quench counter-screen activity. shares compounds with ANO1 block. 2,300 tested, under 10 active. ionomycin. YFP ratio F(max-min)/F0 at 10 µM;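 active = yellow fluorescent protein signal ratio exceeding the buffer control mean by over 5 SD of those controls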;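 note: ratio is mean of duplicate wells from kinetic YFP trace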
ClC-1 inh – blocks the rat ClC-1 voltage-dependent chloride channel; shares compounds with ANO1 block; CHO ClC-1-YFP, iodide influx fluorescence quench; iodide control reads 0, buffer control 100; ratio percent, % at 10 µM; 2,300 tested, under 10 active; AID 652236;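 active = duplicate-mean ratio percent above the mean of iodide-only control wells, which defines zero, plus 5 of their SD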;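 note: higher percent means stronger block of ClC-1 iodide influx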
Of the large screens only hits and unclear results are named; the others gave an inactive call (follow-up assays come after a bar, where shown). The list is not random: actives were taken first. Their share in the collection is about 3.4%.

CC1CCCCC1NC(=O)C1CCCN(S(=O)(=O)c2ccc(-n3cnnn3)cc2)C1 (configuration not stated)	CHT block -9.53 | CHT block conf 52.3% | HEK293 MPD ctr inactive
COc1ccc(CC(=O)Nc2cc(S(=O)(=O)N3CCCCC3)ccc2C)cc1	none (no result: VIM-2 inhibitor, CHT PAM, CHT block, IMP-1 inh, ANO1 block)
COc1ccc(-c2noc(=O)n2Cc2ccccc2Cl)cc1	none
CCc1cc(=O)oc2cc(OCC(=O)NCCCN3CCCC3=O)c(Cl)cc12	none
O=C(Nc1nnc(C(F)(F)F)s1)C1COc2ccccc2O1 (configuration not stated)	CHT block -5.4, ANO1 block 100 | CHT block conf 49% | HEK293 MPD ctr inactive | TMEM16A reconf 30% | HEK293 Ca mobil inactive | Parental YFP cnt inactive | ClC-1 inh inactive
S=C(NCC1CCCO1)Nc1cc(Cl)c(Cl)cc1Cl (configuration not stated)	CHT block -9.9 | CHT block conf 41% | HEK293 MPD ctr inactive
Cc1cccc(C(=O)N2CCCC(N3CCN(c4ccccc4)CC3)C2)n1 (configuration not stated)	none
CCc1nnc(NS(=O)(=O)c2ccc(NC(=O)/C=C/c3ccccc3Cl)cc2)s1	CHT block -5.6 | CHT block conf 51% | HEK293 MPD ctr inactive
CCCCCCCCN1[C@@H](CC(=O)O)c2ccc(C(F)(F)F)cc2S1(=O)=O	CHT block -6.1 (no result: VIM-2 inhibitor, IMP-1 inh) | CHT block conf 65% | HEK293 MPD ctr inactive
CCCc1cc(=O)oc2cc(OCC(=O)NCc3ccccn3)ccc12	none
O=C1NC[C@@H](c2ccccc2)OC(=O)[C@@H](Cc2ccc(F)cc2)CC/C=C/C[C@@H]1CC(=O)N(CCO)Cc1ccccc1	none (no result: VIM-2 inhibitor, CHT PAM, CHT block, IMP-1 inh, ANO1 block)
COc1ccc(C(=O)/C=C/c2cn(CC(O)CN3CCN(C)CC3)c3ccccc23)cc1OC (configuration not stated)	none | TMEM16A reconf inactive | HEK293 Ca mobil inactive | Parental YFP cnt inactive | ClC-1 inh inactive
Cn1c(=O)c(=O)n(C)c2cc(N3CCCC3)c(NS(=O)(=O)c3ccc(F)cc3)cc21	none
N=c1n(Cc2ccc(Cl)cc2)c2ccccc2n1CC(O)COc1ccccc1 (configuration not stated)	CHT block -9.2, ANO1 block 25 | CHT block conf 46% | HEK293 MPD ctr inactive | TMEM16A reconf 28% | HEK293 Ca mobil inactive | Parental YFP cnt inactive | ClC-1 inh inactive
Cc1cc(C)n2nc(SCC(=O)N3CCCC(C)C3)nc2n1 (configuration not stated)	none (no result: VIM-2 inhibitor, CHT PAM, CHT block, IMP-1 inh, ANO1 block)
CC[N+]1(CC)CC2=Cc3c(ccc4ccccc34)CC2C1 (configuration not stated)	CHT block -6.4 | CHT block conf 46% | HEK293 MPD ctr inactive
CN1CCCC(CC2Oc3ccccc3Sc3ccccc32)C1 (configuration not stated)	CHT block -5.2 | CHT block conf 14% | HEK293 MPD ctr inactive
Cc1ccccc1SC1CCN(Cc2nc(C3CC3)no2)CC1	none
Cc1cc(C)c(S(=O)(=O)c2ccccc2C)c(OCCN(C)C)n1	none
Clc1ccc2c(N3CCCC3)ccnc2c1	CHT block -8 | CHT block conf 26% | HEK293 MPD ctr inactive
CN1CCC(n2[nH]c(-c3ccccc3)c(Cc3ccccc3)c2=O)CC1	none (no result: VIM-2 inhibitor, CHT PAM, CHT block, IMP-1 inh, ANO1 block)
Cc1ccc(NC(=O)COC(=O)C2=NNC(=O)CC2)c(Br)c1	none (no result: VIM-2 inhibitor, CHT PAM, CHT block, IMP-1 inh, ANO1 block)
Cc1cc(CN(C)C(=O)c2ccc(OC3CCN(CCc4ccccc4)CC3)cc2)on1	none
CC1CCN(S(=O)(=O)c2ccc3c(c2)N(CC(=O)NCCN2C(C)CCCC2C)C(=O)CS3)CC1 (configuration not stated)	CHT block -10 | CHT block conf 17% | HEK293 MPD ctr inactive
Cc1cc(Nc2cccc([N+](=O)[O-])c2)c2ccccc2n1	none
c1cncc(CSc2nnc(-c3cccnc3)n2Cc2ccco2)c1	none (no result: CHT PAM, TMEM16A act, CHT block, ANO1 block)
CCCCn1c(SCC(=O)N2CCC(C)CC2)nc2ccsc2c1=O	none | CHT block conf 60% | HEK293 MPD ctr inactive
CCN(CC(=O)Nc1cccc(OC)c1)c1ncnc2sc(C)c(C)c12	CHT block -5.5 | CHT block conf 69% | HEK293 MPD ctr inactive
Cc1ccc(C)c(C(=O)COc2ncnc3ccccc23)c1	CHT block -5.2 | CHT block conf 42.0% | HEK293 MPD ctr inactive
Cc1cc(Cl)c(S(=O)(=O)N2CCCC2)cc1OCC(=O)NC1CCCCC1	CHT block -5.2, ANO1 block 100 | CHT block conf 57% | HEK293 MPD ctr inactive | TMEM16A reconf 22% | HEK293 Ca mobil inactive | Parental YFP cnt inactive | ClC-1 inh inactive
CCOCC(=O)Nc1ccc(F)c(F)c1	none
Cn1c(=O)c(C#N)c(-c2ccc(F)cc2)c2cc(C(=O)c3cc(Cl)cc(Cl)c3O)cnc21	CHT block -8.2, ANO1 block 100 | CHT block conf 53% | HEK293 MPD ctr inactive
